Assay [1] can be described thus: Cell cycle arrest in human RH4 cells assessed as G0/G1 accumulation at 28 uM incubated for 72 hrs by propidium iodide staining based flow cytometry (reference value: 46.2 %). Format: functional. On the technique in general: Flow cytometry measures light scatter and fluorescence of single cells or particles in a stream.
The next assay relates to U-87MG ATCC. Briefly: Upregulation of E-cadherin levels in human U87 cells at 5 to 25 uM incubated for 24 hrs by Western blot analysis. Type of assay: functional, cell-based. The procedure, abridged: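 U87 glioblastoma cells treated 24 h at 5, 10 and 25 μM with DMSO control; E-cadherin and Snail probed by Western blot, tubulin as loading control.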
(In western blotting, separated proteins are transferred to a membrane and probed.)

Assay [2] can be described thus: Cell cycle arrest in human RH4 cells assessed as G2/M accumulation at 14 uM incubated for 72 hrs by propidium iodide staining based flow cytometry (reference value: 18.9 %). Format: functional.
The target in another assay is Histone deacetylase 3 (Homo sapiens, UniProt O15379). Nature of the assay: Inhibition of human recombinant HDAC3 using AMC-K(Ac)GL as substrate by fluorescence based assay.
Histone deacetylase 3, sequence (O15379 whole entry): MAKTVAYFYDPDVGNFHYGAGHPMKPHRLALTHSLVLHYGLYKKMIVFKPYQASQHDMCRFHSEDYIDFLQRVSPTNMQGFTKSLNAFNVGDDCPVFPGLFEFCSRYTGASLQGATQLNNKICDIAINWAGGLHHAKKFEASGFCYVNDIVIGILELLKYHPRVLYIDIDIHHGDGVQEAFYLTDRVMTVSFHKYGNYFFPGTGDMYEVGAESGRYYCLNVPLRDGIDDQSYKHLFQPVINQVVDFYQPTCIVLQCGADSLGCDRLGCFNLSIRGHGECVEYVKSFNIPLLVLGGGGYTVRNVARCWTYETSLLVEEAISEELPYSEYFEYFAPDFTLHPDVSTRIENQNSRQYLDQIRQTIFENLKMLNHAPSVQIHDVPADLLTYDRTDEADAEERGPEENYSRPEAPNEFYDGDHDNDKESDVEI
Assay [3] relates to U-937. Nature of the assay: Induction of apoptosis in human U937 cells assessed as necrotic cells at 25 uM incubated for 72 hrs by annexin V-FITC staining based flow cytometry (reference value: 0.5 %). Type of assay: functional.
The subject of the next assay is U-87 MG. Nature of the assay: Cytotoxicity against human U87 cells assessed as reduction in cell viability incubated for 72 hrs by CellTiter-Glo Luminescent cell viability assay. Format: functional, cell-based, U-87MG ATCC. In outline:
(§1)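 Antiproliferative IC50 after 72 h of treatment. Values are means of three independent experiments, each measured in triplicate, ± SD.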
Background: ATP-based viability assays read luminescence as a measure of living cells.

For a further assay, the species on record is Homo sapiens. Nature of the assay: Induction of differentiation of human RH4 cells assessed as increase in myogenin level at 7 uM incubated for 96 hrs by Western blot analysis. Type of assay: functional. In outline: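 Myogenin was measured by Western blot in RH4 cells treated at 7 and 14 μM for 48, 72 and 96 h. Vinculin served as the loading control.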

A short description of assay [4]: Cytotoxicity against human RH4 cells assessed as reduction in cell viability incubated for 72 hrs by CellTiter-Glo Luminescent cell viability assay. Format: functional, cell-based. The following applies: Rh4, 72 h. The procedure, abridged: as §1
The subject of assay [5] is U-937. Nature of the assay: Induction of apoptosis in human U937 cells assessed as viable cells at 25 uM incubated for 72 hrs by annexin V-FITC staining based flow cytometry (reference value: 95.4 %). The note with it: U-937, 72 h, read-out: Activity. Type of assay: functional.
Assay [6] is described as follows: Induction of apoptosis in human RH4 cells assessed as early apoptotic cells at 28 uM incubated for 72 hrs by annexin V-FITC staining based flow cytometry (reference value: 10.8 %). Format: functional.
Assay [7] in a line: Cell cycle arrest in human RH4 cells assessed as S accumulation at 14 uM incubated for 72 hrs by propidium iodide staining based flow cytometry (reference value: 29.9 %). Type of assay: functional.
The nature of assay [8]: Cytotoxicity against human RH4 cells assessed as reduction in cell viability at 35 uM incubated for 96 hrs by CellTiter-Glo Luminescent cell viability assay relative to control. Type of assay: functional. The note with it: Rh4, 96 h. In outline:
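Viability of U937 (5–25 μM) and RH4 (5–35 μM) cells after 48, 72 and 96 h of treatment at increasing concentrations.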

Assay [9] deals with T1, Histone-lysine N-methyltransferase EZH2 (Homo sapiens, UniProt Q15910). Nature of the assay: Inhibition of EZH2 in human RH4 cells assessed as H3K27me3 level at 50 uM incubated for 72 hrs by Western blot analysis. Format: cell-based.
T1 sequence (Q15910 whole entry, looked up): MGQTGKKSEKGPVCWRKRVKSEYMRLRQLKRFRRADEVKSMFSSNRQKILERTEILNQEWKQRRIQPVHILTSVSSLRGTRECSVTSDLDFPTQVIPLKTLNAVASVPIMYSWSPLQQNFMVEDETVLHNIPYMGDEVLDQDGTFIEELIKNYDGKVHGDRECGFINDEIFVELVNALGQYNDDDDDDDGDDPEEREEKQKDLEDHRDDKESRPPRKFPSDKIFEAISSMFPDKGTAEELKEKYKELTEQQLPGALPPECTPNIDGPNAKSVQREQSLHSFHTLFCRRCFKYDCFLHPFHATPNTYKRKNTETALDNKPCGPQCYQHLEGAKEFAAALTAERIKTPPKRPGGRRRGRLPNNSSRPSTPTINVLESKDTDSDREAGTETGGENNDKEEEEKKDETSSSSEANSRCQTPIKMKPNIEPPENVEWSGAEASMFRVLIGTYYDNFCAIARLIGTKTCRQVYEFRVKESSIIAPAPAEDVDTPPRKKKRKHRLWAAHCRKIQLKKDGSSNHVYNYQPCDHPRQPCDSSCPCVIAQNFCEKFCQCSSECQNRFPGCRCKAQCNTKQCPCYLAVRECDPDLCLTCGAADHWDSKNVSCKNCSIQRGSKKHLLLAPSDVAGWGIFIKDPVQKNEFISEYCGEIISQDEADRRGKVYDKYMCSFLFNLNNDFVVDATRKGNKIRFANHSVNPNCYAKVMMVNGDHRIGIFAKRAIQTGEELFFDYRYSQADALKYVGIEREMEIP
The target in assay [10] is T1, Histone-lysine N-methyltransferase EZH2. Nature of the assay: Inhibition of EZH2 in human RH4 cells assessed as H3K27me3 level at 50 uM in presence of vorinostat incubated for 72 hrs by Western blot analysis (reference value: 1). Format: cell-based. The procedure, abridged:
(§2)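 RH4 cells co-treated with EZH2 inhibitor at 50 μM plus HDAC inhibitor at 0.15 μM; Western blot after 72 or 96 h for H3K27me3 or acetyl-tubulin, vinculin loading control; densitometry normalized to loading control then DMSO vehicle.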

The target in assay [11] is T2, Protein deacetylase HDAC6 (Homo sapiens) (UniProt Q9UBN7).
T2 sequence (whole entry): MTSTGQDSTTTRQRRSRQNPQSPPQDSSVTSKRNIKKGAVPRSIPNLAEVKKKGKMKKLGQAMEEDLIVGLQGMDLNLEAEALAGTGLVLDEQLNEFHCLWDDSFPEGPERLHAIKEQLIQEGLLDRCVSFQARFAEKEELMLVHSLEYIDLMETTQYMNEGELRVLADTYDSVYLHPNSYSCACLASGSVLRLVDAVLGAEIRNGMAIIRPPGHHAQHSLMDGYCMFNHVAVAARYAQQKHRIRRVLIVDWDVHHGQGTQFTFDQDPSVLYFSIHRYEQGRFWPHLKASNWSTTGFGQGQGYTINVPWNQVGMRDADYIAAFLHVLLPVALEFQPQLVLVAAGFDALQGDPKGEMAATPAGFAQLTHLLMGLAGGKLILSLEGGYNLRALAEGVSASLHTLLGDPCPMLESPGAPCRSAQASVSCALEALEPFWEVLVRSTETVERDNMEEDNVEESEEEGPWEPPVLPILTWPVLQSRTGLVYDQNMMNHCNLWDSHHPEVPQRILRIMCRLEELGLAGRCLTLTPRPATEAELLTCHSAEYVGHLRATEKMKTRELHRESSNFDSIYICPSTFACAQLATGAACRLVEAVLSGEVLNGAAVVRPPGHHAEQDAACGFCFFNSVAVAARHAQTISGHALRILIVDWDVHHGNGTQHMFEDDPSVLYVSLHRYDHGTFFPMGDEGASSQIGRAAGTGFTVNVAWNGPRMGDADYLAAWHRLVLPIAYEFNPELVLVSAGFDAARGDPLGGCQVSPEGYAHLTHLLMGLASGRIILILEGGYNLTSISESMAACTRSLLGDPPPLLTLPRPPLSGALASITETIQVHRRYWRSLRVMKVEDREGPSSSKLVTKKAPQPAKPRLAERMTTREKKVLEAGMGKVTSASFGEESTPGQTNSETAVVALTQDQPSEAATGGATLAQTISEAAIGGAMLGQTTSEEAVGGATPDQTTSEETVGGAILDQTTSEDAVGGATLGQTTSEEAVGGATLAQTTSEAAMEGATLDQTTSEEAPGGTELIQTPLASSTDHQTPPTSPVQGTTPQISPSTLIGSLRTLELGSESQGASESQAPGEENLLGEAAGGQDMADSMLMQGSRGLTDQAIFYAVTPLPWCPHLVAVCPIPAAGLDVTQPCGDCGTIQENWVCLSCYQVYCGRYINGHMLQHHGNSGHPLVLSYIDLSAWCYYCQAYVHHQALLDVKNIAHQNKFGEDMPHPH
Nature of the assay: Inhibition of HDAC6 in human RH4 cells assessed as acetylated alpha-tubulin level at 50 uM in presence of vorinostat incubated for 96 hrs by Western blot analysis (reference value: 1). Type of assay: cell-based. In outline:
as §2

In assay [12] the target is Histone deacetylase (Homo sapiens) (UniProt Q13547+O15379+Q9UBN7+Q92769+Q9UQL6+Q8WUI4+Q9BY41+Q96DB2+P56524+Q9UKV0+Q969S8). Nature of the assay: Inhibition of HDAC in human U937 cells assessed as Ac-H3 level at 50 uM in presence of vorinostat incubated for 96 hrs by Western blot analysis (reference value: 1). Type of assay: cell-based. The note with it: U-937. The procedure, abridged:
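U937 leukemia cells given EZH2 inhibitor 50 μM together with HDAC inhibitor 0.5 μM; Western blot at 96 and 120 h for H3K27me3 or acetyl-H3, actin as loading control; densitometry normalized to loading control then to DMSO vehicle.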

pIC50: −log10 of the molar value. Activity calls are given as the source filed them. The rule behind the calls is not given here.

For `Cc1cc(C)c(CNC(=O)c2cc(C)n(-c3cccc(NC(=O)CCCCCCC(=O)NO)c3)c2C)c(=O)[nH]1`, the Activity is reported as 44.9% in assay [1]; 16.1% in assay [2]; 0.3% with U-937 [3]; 26.5% in assay [6]; 30.3% in assay [7]. In addition, the result with U-87MG ATCC and in the assay listed under Homo sapiens was Active. The results for the pIC50 (at Histone deacetylase 3; in the assay with U-87 MG; in assay [4]) were 6.35, 4.70 and 4.89, respectively. Moreover, the viability at 25 µM with U-937 [5] is 75%. Besides, the inhibition at 35 µM in [8] is 90%.
As for `Cc1cc(C)c(CNC(=O)c2cc(C)n(-c3ccccc3)c2C)c(=O)[nH]1`, the fold change (FC) came out at 0.3 in assay [9], 0.02 in assay [10], 1.3 in assay [11] and 2.1 in [12].

For orientation: pIC50 means the negative decadic logarithm of the IC50, by convention in mol/L. As a reminder, the inhibition is the change of the read-out against control, counted positive when it falls.

For the origin of these results see ChEMBL document CHEMBL4613315, “Design of First-in-Class Dual EZH2/HDAC Inhibitor: Biochemical Activity and Biological Evaluation in Cancer Cells” (ACS Med Chem Lett, 2020).
